Laboratory results from ChEMBL document CHEMBL3085744, “Hepatoprotective prenylaromadendrane-type diterpenes from the gum resin of Boswellia carterii” (J Nat Prod, 2013).
Active and inactive are the calls of the source. The calls are words filed in the database; no cut-off is given here.

What was measured:
Neuron = assay: Neuroprotective activity against MPP+-induced neuronal cell injury in neurons (unknown origin); type: functional, cell-based
[1] = Hepatoprotective activity in human HL-7702 cells assessed as inhibition of D-galactosamine-induced cell toxicity incubated for 1 hr prior to D-galactosamine-challenge measured after 24 hrs by MTT assay relative to control; type: functional, L02
L02 [2] = assay: Hepatoprotective activity against D-galactosamine-induced cell toxicity in human HL-7702 cells assessed as cell survival incubated for 1 hr prior to D-galactosamine-challenge measured after 24 hrs by MTT assay relative to normal cells; type: functional; parameters: concentration or dose not given beside the values
In short: (§1)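 HL-7702 cells (2 × 10^4 per well) precultured 24 h at 37 °C, 5% CO2 in RPMI 1640 with 10% fetal calf serum, penicillin and streptomycin. Test compound (10 μM) added in fresh medium for 1 h, then 25 mM D-galactosamine for 24 h. MTT 0.5 mg/mL 4 h, formazan in DMSO, OD 492 nm. Survival as % of normal; means ± SD, n = 3; bicyclol 10 μM as positive control.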

A2780 = assay: Cytotoxicity against human A2780 cells by MTT assay; type: cell-based
A549 = assay: Cytotoxicity against human A549 cells by MTT assay; type: cell-based
[3] = Cytotoxicity against human BGC823 cells by MTT assay; type: cell-based; conditions: BGC-823
[4] = Cytotoxicity against human Bel7402 cells by MTT assay; type: cell-based; conditions: Bel-7402
[5] = Cytotoxicity against human HCT8 cells by MTT assay; type: cell-based; conditions: HCT-8
L02 [6] = assay: Hepatoprotective activity against D-galactosamine-induced cell toxicity in human HL-7702 cells assessed as cell survival at 10 uM incubated for 1 hr prior to D-galactosamine-challenge measured after 24 hrs by MTT assay relative to normal cells; type: functional; conditions: read-out: Survival; in short: as §1

C=C1CC[C@@H]2[C@H]([C@H]3[C@H](C)CC[C@@H]13)[C@@]2(C)C[C@H](O)/C=C(/C)CO
Activity (Neuron): inactive
inhibition (INH) [1]: 36.3%
Survival (L02 [2]): 73%
IC50 (A2780): > 10 µM
IC50 (A549): > 10 µM
IC50 [3]: > 10 µM
IC50 [4]: > 10 µM
IC50 [5]: > 10 µM

C=C1CC[C@@H]2[C@H]([C@@H]3[C@H]1CC[C@]3(C)O)[C@@]2(C)CC/C=C(/C)CO
Activity (Neuron): inactive
inhibition (INH) [1]: 33.6%
Survival (L02 [2]): 73%
IC50 (A2780): > 10 µM
IC50 (A549): > 10 µM
IC50 [3]: > 10 µM
IC50 [4]: > 10 µM
IC50 [5]: > 10 µM

C=C1CC[C@@H]2[C@H]([C@@H]3[C@H]1CC[C@]3(C)O)[C@@]2(C)C(/C=C/C(C)(C)O)OC (stereo not given in full)
Activity (Neuron): inactive
IC50 (A2780): > 10 µM
IC50 (A549): > 10 µM
IC50 [3]: > 10 µM
IC50 [4]: > 10 µM
IC50 [5]: > 10 µM

C=C1CC[C@@H]2[C@H]([C@@H]3[C@H]1CC[C@]3(C)O)[C@@]2(C)C[C@@H]1C=C(C)C(=O)O1
Activity (Neuron): inactive
inhibition (INH) [1]: 33.6%
Survival (L02 [2]): 73%
IC50 (A2780): > 10 µM
IC50 (A549): > 10 µM
IC50 [3]: > 10 µM
IC50 [4]: > 10 µM
IC50 [5]: > 10 µM

C=C1CC[C@@H]2[C@H]([C@@H]3[C@H]1CC[C@]3(C)O)[C@@]2(C)/C=C/C=C(/C)CO
Activity (Neuron): inactive
inhibition (INH) [1]: 26.1%
Survival (L02 [2]): 69%
IC50 (A2780): > 10 µM
IC50 (A549): > 10 µM
IC50 [3]: > 10 µM
IC50 [4]: > 10 µM
IC50 [5]: > 10 µM

C=C1CC[C@@H]2[C@H]([C@@H]3[C@H]1CC[C@]3(C)O)[C@@]2(C)[C@@H]1C(=O)C(C)=C[C@H]1O
Activity (Neuron): inactive
IC50 (A2780): > 10 µM
IC50 (A549): > 10 µM
IC50 [3]: > 10 µM
IC50 [4]: > 10 µM
IC50 [5]: > 10 µM

COC(=O)c1cc(OC)c2c(c1-c1c(CO)cc(OC)c3c1OCO3)OCO2 [BICYCLOL]
viability at 10 µM (L02 [6]): 76%
inhibition (INH) [1]: 42.5%

C=C1CC[C@@H]2[C@H]([C@@H]3[C@H]1CC[C@]3(C)O)[C@@]2(C)/C=C/C=C(\C)C=O
Activity (Neuron): inactive
inhibition (INH) [1]: 69.6%
Survival (L02 [2]): 88%
IC50 (A2780): > 10 µM
IC50 (A549): > 10 µM
IC50 [3]: > 10 µM
IC50 [4]: > 10 µM
IC50 [5]: > 10 µM

C=C1CC[C@@H]2[C@H]([C@@H]3[C@H]1CC[C@]3(C)O)[C@@]2(C)C/C=C/C(C)(C)O
Activity (Neuron): inactive
inhibition (INH) [1]: 27%
Survival (L02 [2]): 70%
IC50 (A2780): > 10 µM
IC50 (A549): > 10 µM
IC50 [3]: > 10 µM
IC50 [4]: > 10 µM
IC50 [5]: > 10 µM

C=C1CC[C@@H]2[C@H]([C@@H]3[C@H]1CC[C@]3(C)O)[C@@]2(C)C[C@H]1C=C(C)C(=O)O1
Activity (Neuron): inactive
inhibition (INH) [1]: 24.3%
Survival (L02 [2]): 68%
IC50 (A2780): > 10 µM
IC50 (A549): > 10 µM
IC50 [3]: > 10 µM
IC50 [4]: > 10 µM
IC50 [5]: > 10 µM
